Bioassay records deposited in PubChem by several laboratories.
CYP2C19 inh: human CYP2C19 inhibition. inhibition, % at 5 µM. 96,000 tested, 21% active. CYP2C19 Supersomes, luciferin-H EGE luminescence, 30 min. AID 778;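 active means CYP2C19 inhibition above a set limit at 5 µM in the primary screen, cut at about 50% in these data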;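 further: plate controls were negative control wells for no effect and 2.5 mM tranylcypromine positive control for full effect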
Target sequence (P33261 whole entry, looked up): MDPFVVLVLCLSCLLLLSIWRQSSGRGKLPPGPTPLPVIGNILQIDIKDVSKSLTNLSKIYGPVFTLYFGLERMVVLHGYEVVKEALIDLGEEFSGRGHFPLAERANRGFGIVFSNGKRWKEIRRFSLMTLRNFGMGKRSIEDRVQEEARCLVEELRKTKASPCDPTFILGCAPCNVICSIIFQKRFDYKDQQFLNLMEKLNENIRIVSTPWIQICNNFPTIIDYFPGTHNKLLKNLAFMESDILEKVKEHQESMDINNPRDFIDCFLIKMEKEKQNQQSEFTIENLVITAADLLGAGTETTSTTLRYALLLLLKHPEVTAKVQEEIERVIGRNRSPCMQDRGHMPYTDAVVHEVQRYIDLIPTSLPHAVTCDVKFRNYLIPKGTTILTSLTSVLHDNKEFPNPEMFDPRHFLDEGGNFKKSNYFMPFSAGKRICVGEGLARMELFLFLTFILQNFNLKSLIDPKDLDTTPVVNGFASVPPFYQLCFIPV
CYP2C19 act: activators of human cytochrome P450 2C19 | P33261 | recombinant CYP2C19, luciferin-H EGE luminescence; hits give high values; 0 = fully inhibited enzyme, 1 = untreated enzyme | activation factor at 5 µM | 96,000 tested, under 10 active | AID 1025;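 active means activation factor of at least 2 at 5 µM in the primary screen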;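 further: 0 = wells with 2.5 mM tranylcypromine and 1 = vehicle-only wells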
tolC growth inh: growth inhibitors of E. coli BW25113 tolC mutant. OD615. growth inhibition, % at 10 µM (by protocol). 65,000 tested, 2.2% active;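 active means growth inhibition at or above a cutoff equal to the mean over every tested compound plus 3 SD, cut at about 60% in these data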;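 further: growth measured after 20 h incubation at 37 °C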
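System: E. coli ΔtolC::kan strain BW25113; Buffer or medium: LB broth supplemented with 50 µg/mL kanamycin; Compound: 10 µM final, single dose; Incubation: bacterial growth with compound for 20 h at 37 °C; Signal: A615 absorbance measurement; Evaluation: growth inhibition in percent.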
E coli WT exp: blocks growth of wild type E. coli BW25113; growth inhibition, % at 100 µM; OD600 absorbance; 98,000 tested, 0.15% active; AID 710;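 active means growth inhibition above about 50% at one test dose, limit read from the data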;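 further: growth measured after 20 h incubation at 37 °C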
CYP2C9 inhib: blocks human cytochrome P450 2C9 | P11712 | CYP2C9 Supersomes, luciferin-H conversion, luminescence | 96,000 tested, 20% active | inhibition, % at 5 µM;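 active means blocking of liver enzyme CYP2C9 beyond about 50% at 5 µM, limit read from the data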
CYP2C9 activ: activators of human CYP2C9. recombinant CYP2C9, luciferin-H conversion, luminescence; hits give high values; factor 1 = untreated enzyme, 0 = blocked. activation factor at 5 µM. 96,000 tested, 1.4% active;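 active means activation factor of 2 or more for CYP2C9 at a 5 µM dose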;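 further: 0 = sulfaphenazole-blocked wells and 1 = vehicle-only wells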
The depositor's hits bear a star. Most compounds without a hit are left out; they make up all but 29% or so of the library.

For CC(=O)N1CCC(=NNS(=O)(=O)c2cccc([N+](=O)[O-])c2)CC1 the results were CYP2C19 inh -10, CYP2C19 act 1.1, E coli WT exp 11, CYP2C9 inhib -24 and CYP2C9 activ 1.2.
For COc1ccc(C(=O)N2CCN(c3ccc(C)cc3)CC2)cc1OC the results were CYP2C19 inh 13, CYP2C19 act 0.9, tolC growth inh 5, E coli WT exp -7, CYP2C9 inhib -75 and CYP2C9 activ 1.8.
Screening CCOC(=O)c1cccc(NC(=O)C2CCCN(S(=O)(=O)c3c(C)nn(C)c3C)C2)c1 (stereo not given) returned CYP2C19 inh 83*, CYP2C19 act 0.2, tolC growth inh 5, E coli WT exp -5, CYP2C9 inhib 93* and CYP2C9 activ 0.1.
CCOCCCNC(=O)C(c1ccc(Cl)cc1)N1CCC2(CC1)OCCO2 (stereo not given) was read as CYP2C19 inh 59*, CYP2C19 act 0.4, tolC growth inh -9, E coli WT exp -9, CYP2C9 inhib -9 and CYP2C9 activ 1.1.
Screening CCN(CC)C(=O)Cn1cnc2sc(C(=O)Nc3cc(OC)c(OC)c(OC)c3)c(C)c2c1=O returned CYP2C19 inh 79*, CYP2C19 act 0.2, E coli WT exp -6, CYP2C9 inhib 92* and CYP2C9 activ 0.1.
Screening COc1ccc(N2CCN(c3nc4c(c(=O)n(C)c(=O)n4C)n3Cc3ccccc3)CC2)cc1 returned CYP2C19 inh 49, CYP2C19 act 0.5, tolC growth inh 3, E coli WT exp -4, CYP2C9 inhib 68* and CYP2C9 activ 0.3.
`CCOC(=O)CC(=O)CSc1nc2ccccc2c(=O)n1-c1ccc(C(=O)N2CCOCC2)cc1` gave CYP2C19 inh 86*, CYP2C19 act 0.1, tolC growth inh -15, E coli WT exp 0, CYP2C9 inhib 73* and CYP2C9 activ 0.3.
Screening O=C(CCN1CCCCC1)NCC1OCCc2ccccc21 (stereo not given) returned CYP2C19 inh 86*, CYP2C19 act 0.1, tolC growth inh -5, E coli WT exp 1, CYP2C9 inhib -9 and CYP2C9 activ 1.1.
Screening Nc1cc(-c2cccc(F)c2)nn1S(=O)(=O)c1cccc2nsnc12 returned tolC growth inh 24 and E coli WT exp 5.
`Cc1ccc2c(c1)c1ncnc(N3CCOCC3)c1n2C` gave CYP2C19 inh 2, CYP2C19 act 1, tolC growth inh 12, E coli WT exp -2, CYP2C9 inhib 18 and CYP2C9 activ 0.8.
Screening CC(C)(C)n1nc2c(c1NC(=O)c1ccc(S(=O)(=O)N3CCCC3)cc1)CSC2 returned CYP2C19 inh -11, CYP2C19 act 1.1, tolC growth inh 10, E coli WT exp 4, CYP2C9 inhib 36 and CYP2C9 activ 0.6.
`O=C(CCc1ccc(S(=O)(=O)N2CCOCC2)cc1)Oc1ccccc1` gave CYP2C19 inh 5, CYP2C19 act 0.9, tolC growth inh -7, E coli WT exp -8, CYP2C9 inhib 22 and CYP2C9 activ 0.8.
`COc1ccc(-c2c(NC(=O)C(C)C)n(C)c3ccccc3c2=O)cc1` gave CYP2C19 inh 47, CYP2C19 act 0.5, E coli WT exp 3, CYP2C9 inhib 35 and CYP2C9 activ 0.6.
O=C(Nc1ccccc1N1CCN(C(=O)c2ccccc2)CC1)c1cc(Br)ccc1Cl was read as CYP2C19 inh 71*, CYP2C19 act 0.3, E coli WT exp -8, CYP2C9 inhib 82* and CYP2C9 activ 0.2.
For COc1ccc(-c2nc(CN3CCC(C(=O)NC(C)C)CC3)c(C)o2)cc1OC the results were tolC growth inh -20.
COC(=O)C1=C(O)/C(=C\c2ccc(CNC(=O)C(=O)Nc3ccc(C)c(C)c3)o2)N=C1C was read as CYP2C19 inh 50*, CYP2C19 act 0.5, E coli WT exp -14, CYP2C9 inhib 80* and CYP2C9 activ 0.2.
`CC(C)NC(=O)C1CCCN(S(=O)(=O)c2cccs2)C1` (stereo not given) gave CYP2C19 inh 58*, CYP2C19 act 0.4, tolC growth inh -15, E coli WT exp -6, CYP2C9 inhib 2 and CYP2C9 activ 1.
Cc1ccc(C(=O)C(OC(=O)CNS(=O)(=O)c2ccccc2)c2ccccc2)cc1 (stereo not given) was read as CYP2C19 inh 33, CYP2C19 act 0.7, E coli WT exp -4, CYP2C9 inhib 55* and CYP2C9 activ 0.4.
CCn1c(SCC(N)=O)nc2ccccc2c1=O was read as CYP2C19 inh -11, CYP2C19 act 1.1, tolC growth inh -3, E coli WT exp 3, CYP2C9 inhib -8 and CYP2C9 activ 1.1.
COC(=O)C1=C(C)N(C)C(C)=C(C(=O)OC)C1c1ccc(C(=O)OC)cc1 was read as CYP2C19 inh 97*, CYP2C19 act 0, tolC growth inh -17, E coli WT exp -4, CYP2C9 inhib 92* and CYP2C9 activ 0.1.
`COc1cc(NC(=O)c2cccs2)ccc1NC(=O)c1ccco1` gave CYP2C19 inh 25, CYP2C19 act 0.8, tolC growth inh 1, E coli WT exp -3, CYP2C9 inhib 74* and CYP2C9 activ 0.3.
For Cc1ccc(-c2nn(C)c(=O)c3ccccc23)cc1S(=O)(=O)N1CCCC1 the results were CYP2C19 inh 51*, CYP2C19 act 0.5, tolC growth inh 26, E coli WT exp -5, CYP2C9 inhib 63* and CYP2C9 activ 0.4.
Screening O=C(O)CC(NC(=O)COc1ccc(Cl)cc1Cl)C(=O)O (stereo not given) returned CYP2C19 inh 0, CYP2C19 act 1, tolC growth inh 1, E coli WT exp -6, CYP2C9 inhib -10 and CYP2C9 activ 1.1.
For COC(=O)CC1=C(C(=O)OC)C(c2cc(OC)c(OC)cc2OC)C(C#N)=C(N)O1 (stereo not given) the results were CYP2C19 inh 34, CYP2C19 act 0.7, E coli WT exp 8, CYP2C9 inhib 49 and CYP2C9 activ 0.5.
For CC(=O)C1=C(C)NC(C)=C(C(C)=O)C1c1cccs1 the results were CYP2C19 inh 94*, CYP2C19 act 0.1, tolC growth inh -14, E coli WT exp 2, CYP2C9 inhib 62* and CYP2C9 activ 0.4.
`CC(C)=CC(=O)OCC(=O)Nc1ccc(F)cc1Cl` gave CYP2C19 inh 63*, CYP2C19 act 0.4, tolC growth inh -7, E coli WT exp 1, CYP2C9 inhib 25 and CYP2C9 activ 0.8.
For CC(Oc1ccc(Cl)cc1Cl)C(=O)NCCCN1CCOCC1 (stereo not given) the results were CYP2C19 inh 58*, CYP2C19 act 0.4, tolC growth inh -10, E coli WT exp -4, CYP2C9 inhib -10 and CYP2C9 activ 1.1.
`COc1ccc(Br)cc1C1NC(=O)c2c(sc3c2CCN(C)C3)N1` (stereo not given) gave CYP2C19 inh 28, CYP2C19 act 0.7, tolC growth inh -37, CYP2C9 inhib -5 and CYP2C9 activ 1.1.
